APJ antagonist = antagonists of human APJ apelin receptor | CHO-K1 APJ beta-arrestin complementation, luminescence | P35414 | inhibition, % at 20 µM | actives 0.32% (n = 330,000) | AID 2521;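 active means inhibition above about 40% at 20 µM, limit read from the data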;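 further: cells challenged with 10 nM apelin-13 agonist together with compound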
Target sequence (P35414 whole entry, looked up): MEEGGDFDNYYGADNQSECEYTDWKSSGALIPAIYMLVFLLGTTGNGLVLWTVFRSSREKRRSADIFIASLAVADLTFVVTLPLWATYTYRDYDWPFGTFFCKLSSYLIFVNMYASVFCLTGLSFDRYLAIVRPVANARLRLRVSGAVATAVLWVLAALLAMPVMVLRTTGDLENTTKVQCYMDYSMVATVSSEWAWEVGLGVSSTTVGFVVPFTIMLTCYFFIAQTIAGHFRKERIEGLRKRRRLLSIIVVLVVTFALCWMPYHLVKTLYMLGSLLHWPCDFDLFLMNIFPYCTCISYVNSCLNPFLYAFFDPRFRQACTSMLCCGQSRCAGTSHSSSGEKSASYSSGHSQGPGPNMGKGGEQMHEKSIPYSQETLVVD
APJ agonist = activates the human apelin receptor APJ | activation, % at 20 µM | P35414 | CHO-K1 APJ PathHunter beta-arrestin, luminescence; 0% DMSO wells, 100% apelin | actives 0.11% (n = 330,000);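 active means activation more than six SD over the plate average, tested at 20 µM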
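Test system: CHO-K1 APJ beta-arrestin complementation cell line. Amount: cell density 1000 per well. Controls: DMSO negative, 10 nM Apelin-13 positive. Signal: luminescent beta-gal fragment complementation, chemiluminescent substrate. Read-out basis: agonist-driven arrestin binding to APJ. Timing: compound stimulation 90 min at 25 °C, detection 60 min.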
CCR6 antagonist = CCR6 (human) receptor antagonism | P51684 | CHO-K1 CCR6 PathHunter beta-arrestin, luminescence, CCL20-stimulated | inhibition, % at 20 µM | actives 0.49% (n = 340,000) | AID 493098;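 active means compounds whose inhibition of the agonist-driven luminescence signal at 20 µM reaches about 50%, limit read from the data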;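 further: cells stimulated with CCL20 at 14 nM final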
CXCR6 inh = inhibitors of human CXCR6 receptor. actives 0.36% (n = 360,000). O00574. inhibition, % at 20 µM. CHO-K1 PathHunter CXCR6 beta-arrestin, luminescence; in the data active means inhibition above about 34%, passing the limit was not always enough;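 further: antagonist mode with CXCL16 agonist at 10 nM final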
EBI2 block = EBI2 (human) antagonism; inhibition, % at 5 µM; EBI2 beta-arrestin recruitment, luminescence, 7a,25-OHC stimulated; P32249; actives 0.81% (n = 360,000); in the data active means inhibition above about 38%;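 further: enzyme fragment complementation signal reports receptor beta-arrestin coupling in cells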
HTR2A ag = mouse HTR2A agonism via beta-arrestin recruitment. CHO-K1 mHTR2A beta-arrestin complementation, luminescence; percent of 30 µM serotonin response. activation, % at 7.6 µM. actives 0.66% (n = 360,000);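 active means activation above a run cutoff, the mean activation of all tested compounds plus 3 SD, cut at about 14% in these data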
MOR ag counter = OPRM1 agonism in mouse HTR2A counterscreen; activation, % at 9.3 µM; actives 5.3% (n = 2,300); U2OS OPRM1 beta-arrestin PathHunter, luminescence; DMSO 0%, DAMGO 9.3 µM 100%; shares compounds with HTR2A ag;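 active means mean activation above the mean of DMSO-only wells plus 3 SD, cut at about 0.5% in these data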
HTR2A ag conf = mouse HTR2A agonism confirmed. activation, % at 7.6 µM. shares compounds with HTR2A ag. actives 19% (n = 2,300). AID 624381. CHO-K1 PathHunter beta-arrestin recruitment, luminescence; DMSO 0%, 30 µM serotonin 100%;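 active means mean activation across triplicates above the hit threshold derived in the original primary screen, cut at about 15% in these data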
Of the large screens only hits and unclear results are named; the others gave an inactive call (follow-up assays come after a bar, where shown). Only some compounds are listed: those with a hit (about 2.1% of all), similar ones and a draw of the others.

O=C(O)C1CCCCC1C(=O)NCCc1ccccc1 (configuration not stated)	HTR2A ag 15 | MOR ag counter inactive | HTR2A ag conf inactive
Cc1ccn2cc(CNS(=O)(=O)c3ccc4c(c3)OCCO4)nc2c1	HTR2A ag 26 | MOR ag counter inactive | HTR2A ag conf inactive
COc1ccc(C(=O)OCC(=O)NC(=O)Nc2ccccc2F)c(OC)c1	none
OCCNc1nc2nonc2nc1NCCO	none
O=S(=O)(c1ccc(OCC(O)CN2CCN(c3ccccc3O)CC2)cc1)N1CCOCC1 (configuration not stated)	HTR2A ag 19 | MOR ag counter inactive | HTR2A ag conf 46
CCCCN(C)CCNC(=O)c1cc(-c2cccnc2)nc2ccc(S(=O)(=O)N3CCC(C)CC3)cc12	none
O=C(COc1ccccc1C(=O)O)Nc1cccc2ccccc12	HTR2A ag 15.8 | MOR ag counter inactive | HTR2A ag conf inactive
CC(C)(CN1CCCC1)NC(=O)C1CCC(=O)N(CCCN2CCOCC2)C1 (configuration not stated)	none
CCC(=O)NCCc1cc2ccc(C)cc2[nH]c1=O	none
CCn1c(SCC(=O)c2[nH]c(C)c(C(C)=O)c2C)nnc1-c1cccs1	none
FC(F)(F)c1cnc(N2CCN(C(=S)NCc3ccccc3)CC2)c(Cl)c1	none
CCOc1ccc(-n2c(SCc3nc(-c4cccs4)no3)nnc2-c2ccncc2)cc1	HTR2A ag 29.4 | MOR ag counter inactive | HTR2A ag conf inactive
Cc1ccc(/C=C/C(=O)N2CCN(S(=O)(=O)c3cccs3)CC2)o1	none
COc1ccc(NC(=O)CSc2nc3ccccc3c(=O)n2CCCN2CCCCC2)c(OC)c1	HTR2A ag 42 | MOR ag counter inactive | HTR2A ag conf 18
COc1ccc(S(=O)(=O)N/N=C\c2ccccc2F)cc1	HTR2A ag 15 | MOR ag counter inactive | HTR2A ag conf inactive
COc1ccc(NC(=O)c2cccc(Cn3cc(Br)c([N+](=O)[O-])n3)c2)c(C)c1	none
Cc1ccccc1CC(=O)N1CCN(S(=O)(=O)c2cccs2)CC1	HTR2A ag 16 | MOR ag counter inactive | HTR2A ag conf inactive
Nc1ccc(C(=O)N2CCN(S(=O)(=O)/C=C/c3ccccc3)CC2)cc1[N+](=O)[O-]	none
Cc1ccc(F)cc1NC(=O)c1cccc2nccnc12	none
N#CCC(=N)N1CCN(c2ccccc2)CC1	none
Cc1n[nH]c(=S)n(/N=C/c2cccs2)c1=O	HTR2A ag 14 | MOR ag counter inactive | HTR2A ag conf inactive
COc1cc(-c2nc3n(n2)C(c2ccncc2)C(C(N)=O)=C(C)N3)cc(OC)c1OC (configuration not stated)	none
Cc1ccc(C)c(N2CCN(C(=O)c3ccc(NS(=O)(=O)c4c(C)noc4C)cc3)CC2)c1	none
C=CCn1c(=NC(=O)c2ccc(S(=O)(=O)N3CCc4ccccc4C3)cc2)sc2cc(S(N)(=O)=O)ccc21	HTR2A ag 21.9 | MOR ag counter inactive | HTR2A ag conf inactive
Cn1ncc([N+](=O)[O-])c1C(=O)Nc1ccccc1C#N	HTR2A ag 16 (no result: APJ antagonist, APJ agonist, CCR6 antagonist) | MOR ag counter inactive | HTR2A ag conf inactive
OCCNc1ncnc2c1c(-c1ccccc1)c(-c1ccccc1)n2Cc1ccco1	HTR2A ag 14.5 | MOR ag counter inactive | HTR2A ag conf inactive
O=S(=O)(Nc1ccc2oc(-c3ccccc3)nc2c1)c1ccccc1	HTR2A ag 15.2 | MOR ag counter inactive | HTR2A ag conf inactive
Oc1cccc(/C=N/Nc2cc(N3CCCC3)nc(N3CCCC3)n2)c1	none

High-throughput results deposited in PubChem BioAssay by several laboratories.
